From PubChem BioAssay come the findings set out here.

The nature of assay [1]: nonspecific flux increase, KCNQ1-free cells – parental CHO cells, counter-screen for KCNQ1 potentiator project (AID 493006). As to conditions: parental CHO-K1 cells, FluxOR thallium flux, at 10 µM; stronger effect = higher value. Summed up:
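Test system: parental CHO-K1 cells, FluxOR dye-loaded / Probe or stimulus: potassium plus thallium depolarizing stimulus, 5x stock 12.5 mM K2SO4, Tl2SO4 / Timing: overnight 37 °C plating, 90 min dye, 20 min dark compound / Measured by: kinetic thallium-flux fluorescence / Read-out: max-minus-min fluorescence over baseline, percent of buffer-to-R-L3 span / Benchmarks: buffer and R-L3 controls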
Background: The purpose of a counterscreen is to sort out artefacts and off-target activity.

Assay [2] concerns the target Potassium voltage-gated channel subfamily KQT member 1 (Homo sapiens) (UniProt P51787). Put plainly: enhancement of KCNQ1 channel thallium flux – FluxOR thallium flux, CHO cells, duplicates, confirmation (AID 493007;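 active = potentiation averaged over duplicate wells exceeding buffer-only control mean by more than 3 SD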;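 as to outcome: cells depolarized by a potassium plus thallium sulfate stimulus after compound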;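 as to potentiation: 0% = buffer-only wells and 100% = R-L3 activator control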). The note with it: KCNQ1 cell line, FluxOR thallium flux fluorescence, at 10 µM; stronger effect = higher value, % of reference activator effect, buffer zero. Summed up:
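Assay system: CHO cells carrying KCNQ1 | Controls: Buffer and R-L3 controls | Schedule: FluxOR dye loading 90 min, compound exposure 20 min, room temperature | Read-out: Baseline-normalized fluorescence change, percent of buffer-to-R-L3 range | Replicates: Each compound tested in duplicate | Technique: Kinetic thallium influx fluorescence with FluxOR dye, 10 s baseline, 110 s post-stimulus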

Assay [3] has as its target Potassium voltage-gated channel subfamily KQT member 2 (Rattus norvegicus) (UniProt O88943). In words: KCNQ2 thallium flux enhancement – KCNQ2-CHO-K1 cells, selectivity assay for KCNQ1 potentiator project (AID 493009;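 active = mean duplicate potentiation above the buffer control mean plus 5 SD of buffer wells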;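 also: assay conditions were tuned for KCNQ1 rather than KCNQ2 modulators; signal is max minus min fluorescence divided by baseline after thallium stimulus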). The note with it: FluxOR thallium flux fluorescence, at 10 µM; stronger effect = higher value, scaled: buffer 0, activator control 100.
In assay [4] the target is Potassium voltage-gated channel subfamily KQT member 1 (Homo sapiens) (UniProt P51787). Put plainly: KCNQ1 activators by electrophysiology – IonWorks patch clamp, KCNQ1-CHO cells, orthogonal assay for KCNQ1 potentiator project, confirmation (AID 493184;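 active = current rise at least 3 SD above the untreated control mean in each of two repeat wells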). The note with it: automated patch clamp current, at 10 µM; stronger effect = higher value. In outline:
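Material: KCNQ1-expressing CHO cells; doses: 10 µM final, single point; probe or stimulus: voltage step from -90 mV holding to +40 mV, 2,000 ms; signal: automated voltage clamp, amphotericin B perforated patch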
In general terms: The patch-clamp technique gives a direct electrical read-out from membranes.

Calls of active or inactive are those of the source.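 The calls were made as follows, unless noted: active = duplicate-averaged activation above buffer control mean plus 5 SD of those controls; inactive = the rest.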

Chain of Potassium voltage-gated channel subfamily KQT member 1 (Homo sapiens) (P51787 whole entry, looked up): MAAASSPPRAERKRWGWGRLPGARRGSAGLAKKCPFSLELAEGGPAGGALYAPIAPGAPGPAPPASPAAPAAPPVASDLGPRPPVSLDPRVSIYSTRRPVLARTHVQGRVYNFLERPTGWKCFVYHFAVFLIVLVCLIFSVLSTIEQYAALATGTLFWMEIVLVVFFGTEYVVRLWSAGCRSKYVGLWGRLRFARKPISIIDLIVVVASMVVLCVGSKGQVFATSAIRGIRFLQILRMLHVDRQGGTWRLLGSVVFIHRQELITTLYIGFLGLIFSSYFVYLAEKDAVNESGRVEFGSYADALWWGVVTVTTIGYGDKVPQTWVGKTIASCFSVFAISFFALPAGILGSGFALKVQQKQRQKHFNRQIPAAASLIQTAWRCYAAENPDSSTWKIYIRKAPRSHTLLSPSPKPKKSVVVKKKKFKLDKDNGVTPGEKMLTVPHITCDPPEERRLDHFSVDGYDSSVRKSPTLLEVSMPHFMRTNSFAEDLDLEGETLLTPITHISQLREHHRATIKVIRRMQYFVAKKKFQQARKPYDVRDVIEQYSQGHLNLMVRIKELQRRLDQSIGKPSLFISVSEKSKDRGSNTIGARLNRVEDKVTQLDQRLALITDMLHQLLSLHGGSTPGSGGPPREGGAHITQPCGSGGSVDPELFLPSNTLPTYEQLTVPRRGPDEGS
Chain of Potassium voltage-gated channel subfamily KQT member 2 (Rattus norvegicus) (O88943 whole entry, looked up): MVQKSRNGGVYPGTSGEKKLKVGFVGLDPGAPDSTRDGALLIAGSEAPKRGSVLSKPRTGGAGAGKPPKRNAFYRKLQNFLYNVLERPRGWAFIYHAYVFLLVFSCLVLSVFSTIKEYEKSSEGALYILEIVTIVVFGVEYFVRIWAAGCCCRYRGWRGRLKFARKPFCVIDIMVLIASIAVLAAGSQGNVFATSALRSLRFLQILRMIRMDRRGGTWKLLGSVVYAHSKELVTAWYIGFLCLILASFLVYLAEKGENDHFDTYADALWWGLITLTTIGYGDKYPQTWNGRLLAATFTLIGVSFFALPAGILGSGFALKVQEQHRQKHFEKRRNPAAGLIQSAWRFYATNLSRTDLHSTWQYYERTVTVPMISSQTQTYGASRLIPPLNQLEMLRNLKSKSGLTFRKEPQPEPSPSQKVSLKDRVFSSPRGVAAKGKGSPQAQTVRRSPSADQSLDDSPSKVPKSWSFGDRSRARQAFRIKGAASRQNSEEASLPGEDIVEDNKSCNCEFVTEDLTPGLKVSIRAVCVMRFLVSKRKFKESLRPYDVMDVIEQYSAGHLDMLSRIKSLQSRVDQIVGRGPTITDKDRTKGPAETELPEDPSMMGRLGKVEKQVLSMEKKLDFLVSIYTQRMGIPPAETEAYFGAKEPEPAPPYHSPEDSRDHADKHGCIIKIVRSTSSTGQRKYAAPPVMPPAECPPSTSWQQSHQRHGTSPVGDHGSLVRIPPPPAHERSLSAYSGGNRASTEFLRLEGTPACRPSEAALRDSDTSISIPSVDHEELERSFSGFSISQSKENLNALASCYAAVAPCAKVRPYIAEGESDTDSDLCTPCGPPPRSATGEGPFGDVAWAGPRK

With `O=C(CNc1ccc2c(c1)OCO2)N/N=C\c1cn(Cc2ccccc2)c2ccccc12`, the result in assay [1], in assay [2], in assay [3] and in assay [4] was inactive.
As for `O=C(Nc1ccncc1)c1ccc([N+](=O)[O-])cc1Cl`, the outcome in assay [1], in assay [2], in assay [3] and in assay [4] was inactive.
With `CCOC(=S)NC(=O)c1sc2ccccc2c1Cl`, the activation in assay [1] was 398% (active). Also, the potentiation in assay [2] was 122% (active); in assay [3], 404% (active). Also, the outcome in assay [4] was inactive.
On to `COCCN(Cc1cc2cc3c(cc2nc1Cl)OCO3)C(=O)c1ccc(C)cc1`, for which the outcome in assay [1], in assay [2], in assay [3] and in assay [4] was inactive.
With `COC(=O)c1cc2c(ccc3ccccc32)oc1=O`, the outcome in assay [1], in assay [2], in assay [3] and in assay [4] was inactive.
For the compound `O=C(NCc1cccc(Cl)c1)c1cccc(OC2CCN(C(=O)C3CC3)CC2)c1`, the result in assay [1], in assay [2], in assay [3] and in assay [4] was inactive.
With `CCCC(=O)N1CCN(Cc2nc3cc([N+](=O)[O-])ccc3n2C)CC1`, the outcome in assay [1], in assay [2], in assay [3] and in assay [4] was inactive.
Consider `Cc1ccc(S(=O)(=O)NCC(c2ccc3c(c2)OCO3)N2CCOCC2)cc1` (stereo not given), for which the outcome in assay [1], in assay [2], in assay [3] and in assay [4] was inactive.
As to `N#CC1=C(Nc2ccccc2)SC=C(c2ccc(Br)cc2)N=C1N1CCOCC1`, the outcome in assay [1], in assay [2], in assay [3] and in assay [4] was inactive.
Regarding `Cc1nc2ccccc2c(N)c1C(=O)/C=C/c1ccccc1`, the result in assay [1], in assay [2], in assay [3] and in assay [4] was inactive.
For `O=C(CCC1CCN(C(=O)c2cncs2)CC1)Nc1ccccc1`, the activation in assay [1] is 446% (active). The potentiation in assay [2] was 164% (active); in assay [3], 464% (active). Further, in assay [4], the outcome was inactive.
As for `CC(=O)Nc1ccc(S(=O)(=O)N2CCC(C(=O)O)CC2)cc1`, the result in assay [1], in assay [2], in assay [3] and in assay [4] was inactive.
Take `COc1cccc(C(=O)NNC(=O)C(=O)Nc2ccc(OC)cc2OC)c1`: the activation in assay [1] is 178% (active). Moreover, the potentiation in assay [2] is 41% (active); in assay [3] it was 202% (active). In addition, in assay [4], the result was inactive.
`COC(=O)C1C(=O)c2c([nH]c(C(=O)OCCSC)c2C)CC1C` (stereo not given): the outcome in assay [1], in assay [2], in assay [3] and in assay [4] was inactive.
On to `CN1CCN(C=Nc2nc3ccccc3nc2N2CCCC2)CC1`, for which the result in assay [1], in assay [2], in assay [3] and in assay [4] was inactive.
Regarding `S=c1nc(C2CCCCC2)[nH]c2ccccc12`, in assay [1], the activation was 138% (active). Besides, the values for the potentiation in assay [2] and in assay [3] were 22.5% (active) and 160% (active), respectively. The result in assay [4] was inactive.
In the case of `Cc1ccc2cc(CN(C(=O)c3ccco3)c3ccccc3C)c(=O)[nH]c2c1`, the result in assay [1], in assay [2], in assay [3] and in assay [4] was inactive.
As for `Oc1c(CN2CCN(c3ccccn3)CC2)cc(Cl)c2cccnc12`, the activation in assay [1] was 148% (active). In addition, the potentiation is 35% (active) in assay [2] and 172% (active) in assay [3]. In assay [4], the result was inactive.
As to `Cc1ccc(-n2[nH]c(C)c(/C=N/N3C(=O)c4cccc5cccc(c45)C3=O)c2=O)cc1`, the activation in assay [1] is 153% (active). The potentiation is 86% (active) in assay [2] and 225% (active) in assay [3]. For the same compound, in assay [4], the result was inactive.
On to `O=C(CSc1ncnc2c1cnn2-c1ccc(F)cc1)NC1CCCC1`, for which the outcome in assay [1], in assay [2], in assay [3] and in assay [4] was inactive.
Turning to `CCN(CC)S(=O)(=O)c1cccc(C(=O)N[C@H](C(=O)NNC(=O)c2ccccc2)C(C)C)c1`, the result in assay [1], in assay [2], in assay [3] and in assay [4] was inactive.
In the case of `COc1ccc(S(=O)(=O)NCCOc2ccccc2)cc1OC`, the result in assay [1], in assay [2], in assay [3] and in assay [4] was inactive.
Regarding `O=C1c2ccccc2NC(c2ccc(Br)s2)N1O` (stereo not given), in assay [1], the activation is 282% (active). Besides, the potentiation in assay [2] is 57% (active); in assay [3] it was 252% (active). Moreover, in assay [4], the result was inactive.
With `O=C(COc1ncnc2ccc(Br)cc12)Nc1ccc(N2CCOCC2)cc1`, the result in assay [1], in assay [2], in assay [3] and in assay [4] was inactive.
Regarding `CC(C)(C)c1ccc(OCC(=O)NNC(=S)NC(=O)c2ccco2)c(Br)c1`, the activation in assay [1] is 150% (active). The results for the potentiation in assay [2] and in assay [3] were 89.5% (active) and 254% (active), respectively. In addition, in assay [4], the outcome was inactive.
For `COc1cc2c(cc1OC)C(C)N(C(=S)NC(=O)c1ccccc1)CC2` (stereo not given), the activation in assay [1] was 141% (active). The result in assay [2], in assay [3] and in assay [4] was inactive.
As to `Cc1ccc(C(=O)OCC(=O)N(C)c2ccccc2)cc1C`, in assay [1], the activation was 397% (active). For the same compound, the potentiation in assay [2] was 252% (active); in assay [3] it was 405% (active). For the same compound, in assay [4], the outcome was inactive.
On to `Cc1ccc(O)c(C(=O)CC(=O)c2ccccc2Cl)c1`, for which the activation in assay [1] was 158% (active). Moreover, the potentiation was 72.5% (active) in assay [2] and 144% (active) in assay [3]. For the same compound, in assay [4], the result was inactive.
For `CCCN(Cc1ccccc1)C(=S)NC(=O)c1ccccc1[N+](=O)[O-]`, in that order: 430% (active), 177% (active), 452% (active) and “inactive”.
Take `CCC(NC(=O)CCc1nnc(-c2cc(C)on2)o1)C12CC3CC(CC(C3)C1)C2` (stereo not given): the result in assay [1], in assay [2], in assay [3] and in assay [4] was inactive.
